Experimental data as given in ChEMBL document CHEMBL1122113, “Synthesis and antitumor activity of new platinum complexes” (J Med Chem, 1982).
Where “and” joins values, the source holds several entries; their conditions need not be identical. Equal entries are not always repeated.

Columns and labels:
L1210 [1] = assay: In vitro inhibition of L1210 leukemia cells growth.; assay type: functional, cell-based; conditions: Mus musculus
Summary of the method: (§1)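 Murine L1210 and PDD-resistant L1210/PDD cells kept in McCoy's 5A with 10% fetal calf serum. Compounds in water or Me2SO, or as suspensions, added to inoculated medium; Me2SO at most 0.2% final. Seeding about 5 × 10^4 cells/mL, then 96 h at 37 °C in 5% CO2. Density measured by electronic cell counter. ID50 (µg/mL) from growth inhibition.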

L1210 [2] = assay: In vitro inhibition of PDD resistant subline L1210/PDD growth.; assay type: functional, cell-based; conditions: Mus musculus; summary of the method: as §1
Mus musculus [3] = assay: Activity against L1210 leukemia cells was measured as treated by control on ip administration of 5 mg/kg in mice; assay type: functional, organism-based; set-up: dose 5 mg/kg; conditions: at 5 mg/kg
Mus musculus [4] = assay: Activity against L1210 leukemia cells was measured as treated by control on ip administration of 10 mg/kg in mice; assay type: functional, organism-based; set-up: dose 10 mg/kg; conditions: at 10 mg/kg
Mus musculus [5] = assay: Activity against L1210 leukemia cells was measured as treated by control on ip administration of 1 mg/kg in mice; assay type: functional, organism-based; set-up: dose 1 mg/kg; conditions: at 1 mg/kg
Mus musculus [6] = assay: Activity against L1210 leukemia cells was measured as treated by control on ip administration of 50 mg/kg in mice;Toxic; assay type: functional, organism-based; set-up: dose 50 mg/kg; conditions: at 50 mg/kg
Mus musculus [7] = assay: Activity against L1210 leukemia cells was measured as treated by control on ip administration of 2.5 mg/kg in mice; assay type: functional, organism-based; set-up: dose 2.5 mg/kg; conditions: at 2.5 mg/kg
Mus musculus [8] = assay: Activity against L1210 leukemia cells was measured as treated by control on ip administration of 20 mg/kg in mice; assay type: functional, organism-based; set-up: dose 20 mg/kg; conditions: at 20 mg/kg
Mus musculus [9] = assay: Activity against L1210 leukemia cells was measured as treated by control on ip administration of 40 mg/kg in mice; assay type: functional, organism-based; set-up: dose 40 mg/kg; conditions: at 40 mg/kg
Mus musculus [10] = assay: Activity against L1210 leukemia cells was measured as treated by control on ip administration of 1.25 mg/kg in mice; assay type: functional, organism-based; set-up: dose 1.25 mg/kg; conditions: at 1.25 mg/kg
Mus musculus [11] = assay: Activity against L1210 leukemia cells was measured as treated by control on ip administration of 0.62 mg/kg in mice; assay type: functional, organism-based; set-up: dose 0.62 mg/kg; conditions: at 0.62 mg/kg

| Substance | ID50 (L1210 [1]) [µg/mL] | ID50 (L1210 [2]) [µg/mL] | other results |
| --- | --- | --- | --- |
| ethyl(1-trichloroplatinum-2-pyridiniumyl)ammonium | > 10 | > 10 | – |
| 1-chloroplatinumsulphate-3-pyridiniumammonium | 4.6 | > 10 | – |
| 1-trichloroplatinum-1,4-diazoniabicyclo[2.2.2]octane | > 10 | > 10 | – |
| 4-trichloroplatinum-4-azoniabicyclo[2.2.2]oct-2-ammonium | 2 | 5 | – |
| 1-(4-pyridiniumyl)-2-(1-trichloroplatinum-4-pyridiniumyl)ethane | > 10 | > 10 | – |
| 1-trichloroplatinum-3-pyridiniumylmethanammonium | > 10 | > 10 | T/C (Mus musculus [3]): 123% and 138%; T/C (Mus musculus [4]): 125%; T/C (Mus musculus [5]): 100%; T/C (Mus musculus [6]): Toxic |
| 3-(1-methyltetrahydro-1H-2-pyrroliumyl)-1-trichloroplatinumpyridinium | > 10 | > 10 | – |
| 1-trichloroplatinum-3-pyridiniumammonium | > 10 | > 10 | – |
| ethyl(1-trichloroplatinum-2-pyridiniumylmethyl)ammonium | > 10 | > 10 | T/C (Mus musculus [7]): 119%; T/C (Mus musculus [8]): 140%; T/C (Mus musculus [3]): 122%; T/C (Mus musculus [4]): 139%; T/C (Mus musculus [9]): 148% |
| N-methyl-1-trichloroplatinum-3-pyridiniumylmethanammonium | > 10 | > 10 | T/C (Mus musculus [7]): 126%; T/C (Mus musculus [8]): 133%; T/C (Mus musculus [3]): 120%; T/C (Mus musculus [4]): 130%; T/C (Mus musculus [10]): 122%; T/C (Mus musculus [11]): 110% |
| 1-(trichloro-dihydroxy)platinum-3-pyridiniumammonium | 4.5 | > 10 | – |
| 1-trichloroplatinumhexahydropyrazinediium | > 10 | > 10 | – |
| 1-methyl-4-trichloroplatinumhexahydropyrazinediium | 9 | > 10 | – |
| 1-pentachloroplatinum-3-pyridiniumammonium | 4.4 | > 10 | – |
| 2,5-dimethyl-1-trichloroplatinumhexahydropyrazinediium | 10 | > 10 | – |
| 2-(1-ethylhexahydro-2-pyridiniumyl)-1-trichloroplatinumpyridinium | > 10 | > 10 | – |
| 1-trichloroplatinumhexahydro-1-pyridiniumammonium | 4.2 | > 10 | – |
